Results: ChEMBL document CHEMBL1155807, “Synthesis, biological evaluation, and enzyme docking simulations of 1,5-diarylpyrrole-3-alkoxyethyl ethers as selective cyclooxygenase-2 inhibitors endowed with anti-inflammatory and antinociceptive activity” (J Med Chem, 2008)
pIC50: −log10 of the molar value. Activity calls are given as the source filed them.

Experiments:
J774 = assay: Selectivity index, ratio of IC50 for mouse COX1 in mouse J774 cells to IC50 for mouse COX2 in LPS-stimulated mouse J774 cells; assay type: cell-based
Procedure, shortened: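 The ratio is IC50(COX-1)/IC50(COX-2), both from J774 cells. For COX-1, cells were given a 15 min compound pretreatment and then 15 µM arachidonic acid for 30 min. For COX-2, cells were exposed to LPS (10 µg/mL) for 24 h with compound. In both, PGE2 was measured by radioimmunoassay and IC50 came from a sigmoidal fit of the means of three experiments.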

Mus musculus [1] = assay: Antinociceptive activity against acetic acid-induced abdominal constriction in Swiss albino mouse assessed as number of writhes at 10 mg/kg, po; assay type: functional, Abdomen
Procedure, shortened: (§1)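 Male Swiss albino mice (23-25 g) were dosed per os, with CMC as vehicle, 30 min before 0.6% acetic acid. Stretching movements were counted for 10 min, starting 5 min after acetic acid (Koster method). Results are mean ± SEM; ANOVA with Fisher's PLSD, versus vehicle-treated mice.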

Rattus norvegicus [2] = assay: Antiinflammatory activity against carrageenan-induced hyperalgesia in rat assessed as paw pressure at 20 mg/kg, po after 60 mins; assay type: functional
Procedure, shortened: (§2)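 Rats received carrageenan (0.1 mL, 1%) intraplantar 4 h before the test, then compound at 20 mg/kg po. Nociceptive threshold was measured with an analgesimeter (Leighton method) before and 30, 60 and 120 min after treatment, with a 250 g cutoff. Groups had 5-6 rats; mean ± SEM, ANOVA with Fisher's PLSD post hoc.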

Rattus norvegicus [3] = assay: Antiinflammatory activity against carrageenan-induced edema in rat assessed as paw volume at 20 mg/kg, po […]; assay type: functional
Procedure, shortened: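 Carrageenan (0.1 mL of 1.0%) was injected intraplantar into Sprague-Dawley or Wistar rats (150-200 g). Compound was given po at 20 mg/kg 3 h 30 min after carrageenan. Right hind paw volume was measured by plethysmometer 4 h after carrageenan and compared with saline/carrageenan controls. Values are in mL, with 5-6 rats per group.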

Rattus norvegicus [4] = assay: Antiinflammatory activity against carrageenan-induced hyperalgesia in rat assessed as paw pressure at 20 mg/kg, po after 120 mins; assay type: functional; procedure, shortened: as §2
[5] = molecular target: T1, Prostaglandin G/H synthase 2 (Mus musculus, UniProt Q05769); assay: Inhibition of mouse COX2 in LPS-stimulated mouse J774 cells assessed as PGE2 production by radioimmunoassay; assay type: cell-based
T1 sequence (Q05769 whole entry): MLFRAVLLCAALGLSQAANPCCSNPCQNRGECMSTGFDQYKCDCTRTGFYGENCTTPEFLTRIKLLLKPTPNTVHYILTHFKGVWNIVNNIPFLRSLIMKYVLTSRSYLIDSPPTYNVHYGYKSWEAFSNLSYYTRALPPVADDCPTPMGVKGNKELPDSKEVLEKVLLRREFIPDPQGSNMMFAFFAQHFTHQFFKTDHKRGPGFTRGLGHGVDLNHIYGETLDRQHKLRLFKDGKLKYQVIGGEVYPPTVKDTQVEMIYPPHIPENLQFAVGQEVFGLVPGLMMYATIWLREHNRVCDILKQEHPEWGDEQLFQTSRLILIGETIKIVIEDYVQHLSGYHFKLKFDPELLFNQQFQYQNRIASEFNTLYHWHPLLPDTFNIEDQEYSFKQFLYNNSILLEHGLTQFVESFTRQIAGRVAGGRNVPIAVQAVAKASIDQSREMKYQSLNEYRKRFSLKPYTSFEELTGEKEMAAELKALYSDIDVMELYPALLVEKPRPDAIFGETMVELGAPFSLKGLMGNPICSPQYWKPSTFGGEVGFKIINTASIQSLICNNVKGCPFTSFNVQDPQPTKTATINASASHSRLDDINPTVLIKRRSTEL
Procedure, shortened: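 J774 cells in serum-free medium were stimulated with E. coli LPS (10 µg/mL) for 24 h to induce COX-2, with or without compound present. Supernatant PGE2 was measured by radioimmunoassay. Percent inhibition was taken against control; triplicate wells, mean of three experiments; IC50 from a variable-slope sigmoidal fit.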

[6] = molecular target: T2, Prostaglandin G/H synthase 1 (Mus musculus, UniProt P22437); assay: Inhibition of mouse COX1 in mouse J774 cells assessed as PGE2 production by radioimmunoassay; assay type: cell-based
T2 sequence (P22437 whole entry): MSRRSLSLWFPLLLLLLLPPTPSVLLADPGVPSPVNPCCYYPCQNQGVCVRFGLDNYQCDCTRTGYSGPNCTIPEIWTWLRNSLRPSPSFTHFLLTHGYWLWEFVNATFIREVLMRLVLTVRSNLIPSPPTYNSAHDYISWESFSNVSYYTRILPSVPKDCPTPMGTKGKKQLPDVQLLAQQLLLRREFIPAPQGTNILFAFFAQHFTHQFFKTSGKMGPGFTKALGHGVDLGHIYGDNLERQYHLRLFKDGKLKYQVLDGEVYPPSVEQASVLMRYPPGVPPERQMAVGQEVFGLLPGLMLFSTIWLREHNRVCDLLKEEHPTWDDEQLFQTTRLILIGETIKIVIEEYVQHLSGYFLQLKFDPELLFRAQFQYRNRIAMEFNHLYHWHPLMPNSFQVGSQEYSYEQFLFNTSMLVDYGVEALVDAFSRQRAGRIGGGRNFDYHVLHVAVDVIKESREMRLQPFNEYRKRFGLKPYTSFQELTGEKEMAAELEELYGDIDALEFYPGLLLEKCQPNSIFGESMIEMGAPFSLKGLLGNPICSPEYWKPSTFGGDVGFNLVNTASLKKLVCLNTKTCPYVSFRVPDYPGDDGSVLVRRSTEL

Mus musculus [7] = assay: Antinociceptive activity against acetic acid-induced abdominal constriction in Swiss albino mouse assessed as number of writhes at 20 mg/kg, po; assay type: functional, Abdomen; procedure, shortened: as §1
Mus musculus [8] = assay: Antinociceptive activity against acetic acid-induced abdominal constriction in Swiss albino mouse assessed as reduction in number of writhes at 20 mg/kg, po; assay type: functional, organism-based; parameters: dose 20 mg/kg; settings: Abdomen; procedure, shortened: as §1
Rattus norvegicus [9] = assay: Antiinflammatory activity against carrageenan-induced hyperalgesia in rat assessed as paw pressure at 20 mg/kg, po after 30 mins; assay type: functional; procedure, shortened: as §2
[10] = molecular target: Prostaglandin G/H synthase 1 (Homo sapiens, UniProt P23219); assay: Inhibition of COX1 in human whole blood allowed to clot assessed as TXB2 production
Sequence of Prostaglandin G/H synthase 1 (Homo sapiens, UniProt P23219) (P23219 whole entry): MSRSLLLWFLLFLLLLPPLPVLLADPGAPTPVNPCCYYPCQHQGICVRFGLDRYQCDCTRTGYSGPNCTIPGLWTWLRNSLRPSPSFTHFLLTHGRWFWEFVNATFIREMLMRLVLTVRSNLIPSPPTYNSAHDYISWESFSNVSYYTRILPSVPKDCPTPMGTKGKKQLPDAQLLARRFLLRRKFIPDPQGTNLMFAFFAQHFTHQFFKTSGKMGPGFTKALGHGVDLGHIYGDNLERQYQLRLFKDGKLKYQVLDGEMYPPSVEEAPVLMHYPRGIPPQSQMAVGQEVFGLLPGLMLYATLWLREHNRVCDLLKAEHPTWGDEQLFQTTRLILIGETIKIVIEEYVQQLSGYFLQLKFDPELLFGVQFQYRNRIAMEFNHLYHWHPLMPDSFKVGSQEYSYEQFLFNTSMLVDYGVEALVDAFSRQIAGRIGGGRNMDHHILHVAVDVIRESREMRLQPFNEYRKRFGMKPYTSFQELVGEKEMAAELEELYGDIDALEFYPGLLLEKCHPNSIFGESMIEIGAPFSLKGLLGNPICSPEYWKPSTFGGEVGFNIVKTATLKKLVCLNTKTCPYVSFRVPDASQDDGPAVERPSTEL

[11] = molecular target: T3, Prostaglandin G/H synthase 2 (Homo sapiens, UniProt P35354); assay: Inhibition of COX2 in human whole blood assessed as effect on thrombin-induced TXB2 production; assay type: tissue-based
T3 sequence (P35354 whole entry): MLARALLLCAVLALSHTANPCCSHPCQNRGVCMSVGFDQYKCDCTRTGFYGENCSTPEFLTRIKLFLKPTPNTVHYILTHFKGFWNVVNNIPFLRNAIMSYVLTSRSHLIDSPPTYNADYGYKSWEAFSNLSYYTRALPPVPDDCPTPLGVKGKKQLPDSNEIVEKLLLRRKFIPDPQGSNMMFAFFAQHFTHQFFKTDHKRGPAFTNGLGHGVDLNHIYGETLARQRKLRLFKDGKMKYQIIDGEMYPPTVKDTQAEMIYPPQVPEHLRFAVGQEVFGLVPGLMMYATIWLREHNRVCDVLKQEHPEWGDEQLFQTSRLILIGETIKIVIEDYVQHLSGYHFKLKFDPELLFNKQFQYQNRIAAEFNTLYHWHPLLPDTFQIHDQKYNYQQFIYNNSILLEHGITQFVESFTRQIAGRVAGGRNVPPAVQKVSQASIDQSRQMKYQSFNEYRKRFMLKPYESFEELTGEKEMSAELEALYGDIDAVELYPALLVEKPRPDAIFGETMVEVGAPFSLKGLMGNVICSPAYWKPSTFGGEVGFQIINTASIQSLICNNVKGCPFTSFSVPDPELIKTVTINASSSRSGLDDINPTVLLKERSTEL

Homo sapiens = organism: Homo sapiens; assay: Selectivity index, ratio of IC50 for human COX1 to IC50 for human COX2 by whole blood assay
Procedure, shortened: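 Human whole blood from three healthy donors (no NSAID for 2 weeks); compounds in DMSO at final 0.01–1000 µM. COX-2: heparinized blood from aspirin-pretreated donors (300 mg, 48 h) with LPS 10 µg/mL, 24 h, 37 °C; plasma PGE2 by RIA. COX-1: blood clotted 1 h, 37 °C; serum TXB2 by RIA. Mean % inhibition vs vehicle; IC50(COX-1)/IC50(COX-2).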

| SMILES | Ratio IC50 (J774) | pIC50 [5] | pIC50 [6] | further results |
| --- | --- | --- | --- | --- |
| CCOC(=O)Cc1cc(-c2ccc(S(C)(=O)=O)cc2)n(-c2ccccc2)c1C | > 2500 | – | – | – |
| CCOC(=O)Cc1cc(-c2ccc(S(C)(=O)=O)cc2)n(-c2ccc(C(F)(F)F)cc2)c1C | > 1600 | – | – | – |
| CCOCCc1cc(-c2ccc(S(C)(=O)=O)cc2)n(-c2ccccc2)c1C | > 6670 | 7.82 | < 4.00 | Activity (Mus musculus [1]): 26.5; Activity (Rattus norvegicus [2]): 53.8 g; Activity (Rattus norvegicus [3]): 1.37 mL; Activity (Rattus norvegicus [4]): 49.1 g; Activity (Mus musculus [7]): 11.4; Activity (Mus musculus [8]): Active; Activity (Rattus norvegicus [9]): 59.6 g |
| COCCc1cc(-c2ccc(S(C)(=O)=O)cc2)n(-c2ccc(C(F)(F)F)cc2)c1C | > 2040 | 7.31 | < 4.00 | – |
| CCCOCCc1cc(-c2ccc(S(C)(=O)=O)cc2)n(-c2ccccc2)c1C | > 5560 | 7.74 | < 4.00 | Activity (Mus musculus [1]): 27.43; pIC50 [10]: 4.07; Activity (Rattus norvegicus [2]): 59.4 g; Activity (Rattus norvegicus [3]): 1.41 mL; Activity (Rattus norvegicus [4]): 50.6 g; pIC50 [11]: 5.89; Ratio IC50 (Homo sapiens): 66; Activity (Mus musculus [7]): 13.6; Activity (Mus musculus [8]): Active; Activity (Rattus norvegicus [9]): 56.3 g |
| CS(=O)(=O)c1ccc(C2=C(c3ccccc3)C(=O)OC2)cc1 | – | – | – | Ratio IC50 (Homo sapiens): > 200 |
| CCOCCc1cc(-c2ccc(S(C)(=O)=O)cc2)n(-c2ccc(C(F)(F)F)cc2)c1C | > 1180 | 7.07 | < 4.00 | – |
| CCOC(=O)Cc1cc(-c2ccc(S(C)(=O)=O)cc2)n(-c2ccc(C)cc2)c1C | > 208 | – | – | – |
| COCCc1cc(-c2ccc(S(C)(=O)=O)cc2)n(-c2ccc(F)cc2)c1C | > 5560 | 7.74 | < 4.00 | – |
| CCCOCCc1cc(-c2ccc(S(C)(=O)=O)cc2)n(-c2ccc(C(F)(F)F)cc2)c1C | > 909 | 6.96 | < 4.00 | – |
| COCCc1cc(-c2ccc(S(C)(=O)=O)cc2)n(-c2ccccc2)c1C | > 2080 | 7.32 | < 4.00 | – |
| CCOCCc1cc(-c2ccc(S(C)(=O)=O)cc2)n(-c2ccc(F)cc2)c1C | > 2130 | 7.33 | < 4.00 | – |
| CCCOCCc1cc(-c2ccc(S(C)(=O)=O)cc2)n(-c2ccc(F)cc2)c1C | > 3330 | 7.52 | < 4.00 | Activity (Mus musculus [1]): 38.1; Activity (Rattus norvegicus [2]): 56.8 g; Activity (Rattus norvegicus [3]): 1.45 mL; Activity (Rattus norvegicus [4]): 52.7 g; Activity (Mus musculus [7]): 16.7; Activity (Mus musculus [8]): Active; Activity (Rattus norvegicus [9]): 52.4 g |
